LGR2 antag: inhibitors of bursicon-induced LGR2 CRE-luciferase signal, primary screen, cell-based, HEK293, CRE-luciferase reporter, bursicon stimulation. bursicon-stimulated, 4 h. inhibition, % at 9.99 µM. hit rate 0.35% among 380,000. AID 720647, 2013;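 active = drop in luminescence signal, shown as inhibition above about 50% in the replicate tests, limit read from the data, passing the limit was not always enough; inconclusive = probably only some replicates passing the limit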;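 also: agonist challenge used bursicon conditioned medium at about half maximal strength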
rRNA inh HTS: reduced GFP signal of wild-type E. coli, primary screen, bacterial rRNA inhibitor project, GFP/RFP fluorescence, OD600, single point; E. coli WT GFP vs humanized-ribosome RFP mutants, 24 h; active compounds read low; DMSO median 0, no signal -100; AID 720706, 2013; GFP signal change (wild-type ribosome), % (concentration not given with the values); hit rate 1.6% among 350,000;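 active = significant combined selectivity score with lowered wild-type GFP, culture density cut under 30%, mutant RFP and density less affected; inactive = any of these conditions unmet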
E-sel inducer: E-selectin induction in HUVECs, primary screen, imaging, HUVEC, immunofluorescence imaging, single point. hit rate 0.37% among 260,000. normalized: neutral wells 0, TNF-alpha wells 100. activation, % at 7.58 µM. P16581;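 active = mean E-selectin-positive cell signal at least 10% of the positive control, reached in at least 60% of replicates, without over 20% cell loss; inconclusive = no rule given, readout overlaps actives, possibly toxicity-flagged; inactive = the rest, including those meeting only one limit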
Target sequence (P16581 whole entry, looked up): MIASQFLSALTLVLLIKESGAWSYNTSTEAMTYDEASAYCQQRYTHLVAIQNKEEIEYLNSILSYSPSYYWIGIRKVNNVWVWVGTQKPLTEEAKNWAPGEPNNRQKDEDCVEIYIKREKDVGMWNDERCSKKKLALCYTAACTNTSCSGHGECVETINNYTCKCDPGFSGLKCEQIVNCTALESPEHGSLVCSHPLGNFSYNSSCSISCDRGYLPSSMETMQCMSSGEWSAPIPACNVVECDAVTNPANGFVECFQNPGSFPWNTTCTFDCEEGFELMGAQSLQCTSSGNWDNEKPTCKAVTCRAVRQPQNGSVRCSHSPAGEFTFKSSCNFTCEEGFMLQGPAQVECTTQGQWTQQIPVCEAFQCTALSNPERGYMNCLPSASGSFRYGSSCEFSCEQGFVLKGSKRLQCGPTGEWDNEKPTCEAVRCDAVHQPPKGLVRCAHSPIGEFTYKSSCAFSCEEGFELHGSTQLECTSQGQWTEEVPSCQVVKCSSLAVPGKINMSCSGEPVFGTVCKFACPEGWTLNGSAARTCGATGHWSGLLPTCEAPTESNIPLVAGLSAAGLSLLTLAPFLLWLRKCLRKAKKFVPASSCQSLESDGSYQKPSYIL
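Assay system: HUVEC, human umbilical vein endothelial cells / Amount: 3,000 HUVEC/well / Controls: TNF-alpha positive control, DMSO neutral control / Compound dosing: single concentration / Medium: EGM-2 over gelatin coat / Evaluation: percent E-selectin-positive cells / Signal: immunofluorescence imaging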
EWS-Fli block: EWS/Fli-driven NR0B1 reporter inhibitors, primary screen, A673 cells, NR0B1 luciferase, luminescence, MLPCN library. inhibition, % at 12.6 µM. hit rate 0.67% among 350,000. viability-normalised. AID 651661, 2012;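 active = mean inhibition of at least 50% after viability correction, with every replicate also passing that limit; inconclusive = mean reaches 50% but only one of two replicates passes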;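 also: firefly luciferase signal divided by Alamar Blue viability fluorescence both relative to DMSO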
Active calls of the source: *; ? = inconclusive; . = no result shown. Only some compounds are listed: those with a hit (about 2.4% of all), similar ones and a draw of the others.

SMILES	LGR2 antag	rRNA inh HTS	E-sel inducer	EWS-Fli block
CO[C@H]1CN(C)C(=O)c2cc(NS(=O)(=O)c3cn(C)cn3)ccc2OC[C@@H](C)N(C)C[C@H]1C	29	2	0	1
O=C(CNC(=O)c1ccccc1)N=Nc1c(O)[nH]c2ccc(Br)cc12	-1	6	.	14
O=C(NCc1nc2ccccc2[nH]1)C1=C[C@@H](C2CC2)C[C@@H](OCc2ccc(CO)cc2)O1	10	-27*	0	10
CN(C)C(=O)C[C@@H]1C[C@H]2c3cc(NS(=O)(=O)c4ccc(F)cc4)ccc3O[C@H]2[C@H](CO)O1	3	1	1	2
CS(=O)(=O)c1ccc(C(=O)OCC(=O)N2CCN(CCC3CCCCC3)CC2)cc1[N+](=O)[O-]	-1	-14	1	54*
Cc1noc(C)c1NC(=O)Nc1cccc2c1O[C@H](CN(C)S(=O)(=O)c1cn(C)cn1)[C@H](C)CN([C@H](C)CO)C2=O	.	.	.	-2
COc1cccc(OC)c1OCCCCCc1c(C)n[nH]c1C	6	.	.	.
c1ccc(-c2cn3c4c(sc3n2)CCCC4)cc1	74*	-12	0	54*
O=C(Nc1cccc(S(=O)(=O)N2CCOCC2)c1)c1cc2ccccc2o1	6	-17	0	-14
Clc1ccc(Cn2ccc3ccccc32)cn1	10	-12	0	12
CCOC(=O)c1c(NC(=O)COC(=O)c2nc(Cl)ccc2Cl)sc2c1CCC2	4	10	137*	1
COc1ccc2c3c(n(C)c2c1)[C@H](CO)N(CC1CC1)CC31CN(C(C)=O)C1	-2	5	0	-1
Cc1cc(C)cc(NC(=O)Nc2ccc(-n3ccc(C(F)(F)F)n3)cc2)c1	-12	-2	46*	-22
Cc1cc(C)nc(N/N=C/c2ccccc2OCc2ccc(Br)cc2)n1	0	2	.	-25
COc1ccc2c(CC(=O)Nc3ccccc3N3CCOCC3)coc2c1	-8	-27*	0	4
C[C@H]1CN([C@@H](C)CO)C(=O)c2cc(NC(=O)C3CCCCC3)ccc2O[C@H]1CN(C)C(=O)NC1CCCCC1	-15	5	0	.
O=C(OCn1nnc2ccccc2c1=O)c1cccnc1Cl	0	.	.	.
O=C(Nc1cc(F)ccc1F)N1CCCCN2[C@H](CO)[C@H](c3ccc(-c4ccncc4)cc3)[C@@H]2C1	-3	-1	0	3
C[C@@H]1CCCCO[C@H](CN(C)Cc2ccc(C(=O)O)cc2)[C@@H](C)CN([C@@H](C)CO)C(=O)c2cc(N(C)C)ccc2O1	8	2	1	-5
O=C(c1ccc(Cl)cc1)C1CCN(Cc2ccccc2)CC1	-10	-5	.	2
CO[C@@H]1CC[C@@H]2CCOc3c(C#N)cccc3C(=O)N(C)C[C@@H](C)C(=O)N(C)C[C@H]1O2	-4	1	0	-4
CCNc1nc(NCC)nc(-n2nc(C)cc2C)n1	.	-42*	.	15
COC(=O)C[C@H]1CC[C@H]2[C@@H](COc3ccc(NC(=O)c4ccc(F)cc4)cc3C(=O)N2C)O1	5	2	0	.
C[C@@H]1CCCCO[C@H](CN(C)C(=O)Cc2ccccc2)[C@@H](C)CN([C@H](C)CO)C(=O)c2cc(NC(=O)Nc3ccc(F)cc3)ccc2O1	-4	2	0	4
C=CCSc1nc2ccccc2n1C(=O)/C=C/c1cc(OC)c(OC)c(OC)c1	96*	11	.	67*
SMILES	LGR2 antag	rRNA inh HTS	E-sel inducer	EWS-Fli block
CCOc1ccc(NC(=O)CCc2nnc3ccc(N4CCN(C)CC4)nn23)cc1	8	-3	.	-1
NS(=O)(=O)c1cccc(NC(=O)CSc2nc3ccc(Cl)cc3[nH]2)c1	4	-37*	10	-7
CCN(CC)C(=O)Oc1nnc(SC(C)C)n1-c1ccc(Cl)c(Cl)c1	-1	-16	.	12
C[C@H](CO)N1C[C@H](C)[C@H](CN(C)Cc2ccc(C(=O)O)cc2)OCCCC[C@H](C)Oc2ccc(NS(=O)(=O)c3ccccc3)cc2C1=O	-6	0	0	-7
COc1ccc(NC(=O)Nc2cccc3c2O[C@H](CN(C)C(=O)Nc2ccc(F)cc2)[C@H](C)CN([C@@H](C)CO)C3=O)cc1	-5	-2	-1	-4
COC(=O)C1=C(C)N(C)C(=S)N(C)C1c1cccc(Br)c1 (stereo unspecified)	14	-34*	0	1
O=C1N=C(N2CCN(c3ccccc3)CC2)S/C1=C/c1ccco1	.	-38*	.	-13
C[C@@H]1CN([C@H](C)CO)C(=O)c2cc(NC(=O)Nc3cccc4ccccc34)ccc2O[C@@H](C)CCCCO[C@@H]1CN(C)CC1CCCCC1	-4	-2	1	76*
C[C@@H]1CN([C@H](C)CO)C(=O)c2cccc(NC(=O)c3cnccn3)c2O[C@H]1CN(C)C(=O)Nc1cccc2ccccc12	13	1	0	-14
CCn1c(SCc2ccccc2)nc2ccccc2c1=O	-13	-32*	.	8
C[C@H](CO)N1C[C@H](C)[C@@H](CN(C)Cc2ccc(Cl)c(Cl)c2)Oc2c(NC(=O)CCCCCC(=O)Nc3ccccc3N)cccc2C1=O	11	-6	324*	.
COC(=O)[C@]12CCCCC=C1N(Cc1cccc3ccccc13)C(=O)[C@H](CC(=O)NCc1ccc(OC)c(OC)c1)C2	89*	6	0	23
Cc1ccc(S(=O)(=O)N[C@H]2CC[C@H](CCn3cc(C4(O)CCCC4)nn3)O[C@H]2CO)cc1	19	-6	0	-2
Cc1ccc(-c2cc3onc(-c4ccccc4)c3c(=O)n2C)cc1	85*	0	0	80*
Cn1cccc1-c1cc(C(=O)N/N=C/c2ccc(F)cc2)[nH]n1	-9	-13	.	-13
Cn1cc([N+](=O)[O-])c(C(=O)Nc2cc(Oc3ccccc3)cc([N+](=O)[O-])c2)n1	8	4	.	54*
Cc1ccc([C@@H]2CC=C(C(=O)O)[C@H](c3ccc(F)cc3)N2S(=O)(=O)c2ccc(C)cc2)cc1	0	-9	.	-10
CCCCc1c(O)nc(SCC(=O)c2ccccc2)n(-c2ccccc2)c1=O	-13	-18*	0	5
CC(=O)N1Cc2cc(C(=O)NCC(F)(F)F)nc(-c3cccc(-c4cccnc4)c3)c2[C@@H]1CCO	5	-5	2	59*
C=CCNC(=S)N(C)[C@H]1C[C@H]2c3cc(-c4ccccc4C)ccc3CCN2C[C@H]1[C@H](C)O	7	-30*	0	7
CCCN(C)C[C@H]1Oc2cc(C#Cc3cccnc3)ccc2S(=O)(=O)N([C@H](C)CO)C[C@@H]1C	4	-4	0	8
O=C(Nc1nc2c(s1)CCCC2)C1COc2ccccc2O1 (stereo unspecified)	80*	-16	3	-82
Cc1ccc(CSc2ncnc3onc(C)c23)cc1	13	7	.	6
